# Results taken from ChEMBL document CHEMBL1143754, “2-Styrylchromones: novel strong scavengers of reactive oxygen and nitrogen species” (Bioorg Med Chem, 2007).
# pIC50: −log10 of the molar value. Calls of active or inactive are those of the source. No cut-off for these calls is given here.
# Key:
# Format in all cases: functional
# [1] = Superoxide radical scavenging activity by NBT reduction assay
# Summary of the method: (§1)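 Superoxide generated by NADH/PMS at room temperature. Final: NADH 166 µM, NBT 43 µM, PMS 2.7 µM in 19 mM phosphate pH 7.4; compounds in DMSO. NBT reduction to diformazan followed at 560 nm for 2 min. % inhibition. Propyl gallate control. Four experiments in triplicate.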
# [2] = Hydrogen peroxide scavenging activity at 250 uM by assessed as inhibition of lucigenin oxidation
# Summary of the method: (§2)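 Chemiluminescence assay of H2O2-induced lucigenin oxidation, 37 °C, 50 mM Tris-HCl pH 7.4. Final concentrations: lucigenin 0.8 mM, 1% H2O2. Compounds in DMSO at various concentrations. Signal read right after the plate goes into the reader. Reported as % inhibition of lucigenin oxidation. Ascorbic acid as positive control. Four experiments, each in triplicate.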
# [3] = Hypochlorous acid scavenging activity assessed as inhibition of DHR oxidation
# Summary of the method: (§3)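 HOCl made fresh by bringing 1% NaOCl to pH 6.2 with H2SO4, quantified at 235 nm. Final: DHR 5 µM, HOCl 5 µM in 100 mM phosphate pH 7.4, compounds in ethanol. Run at 37 °C; rhodamine 123 fluorescence (ex 485/em 528 nm) read immediately. % inhibition of DHR oxidation. Lipoic acid control. Four experiments in triplicate.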
# [4] = Singlet oxygen scavenging activity by assessed as inhibition of DHR oxidation
# Summary of the method: (§4)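 Singlet oxygen from thermal breakdown of the endoperoxide NDPO2 (1 mM final), with histidine 10 mM and DHR 50 µM in 100 mM phosphate pH 7.4. Compounds in DMSO. After 30 min at 37 °C, rhodamine 123 fluorescence (ex 485/em 528 nm). % inhibition of DHR oxidation. Penicillamine control. Four experiments in triplicate.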
# [5] = Nitric oxide scavenging activity assessed as inhibition of DAF2 oxidation at 250 uM
# Summary of the method: (§5)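 NOC-5 (10 µM final) as NO donor, DAF-2 5 µM in 50 mM KH2PO4 pH 7.4, compounds in DMSO. After 30 min at 37 °C, DAF-2T fluorescence read (ex 485/em 528 nm). Value is % inhibition of DAF-2 oxidation. Rutin control.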
# [6] = Peroxynitrite scavenging activity assessed as inhibition of DHR oxidation
# Summary of the method: (§6)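 Buffer of 90 mM NaCl, 50 mM Na3PO4, 5 mM KCl, pH 7.4, with 100 µM DTPA. Final: DHR 5 µM, ONOO− 600 nM, compounds in DMSO. 37 °C, fluorescence (ex 485/em 528 nm) after 2 min. % inhibition of DHR oxidation. Ebselen control. Four experiments in triplicate.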
# [7] = Peroxynitrite scavenging activity assessed as inhibition of DHR oxidation in presence of NaHCo3
# Summary of the method: (§7)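 Parallel peroxynitrite set with 25 mM NaHCO3 added to mimic physiological CO2. Otherwise the same: 100 µM DTPA phosphate/NaCl/KCl buffer pH 7.4, DHR 5 µM, ONOO− 600 nM, compounds in DMSO. 37 °C, 2 min, fluorescence ex 485/em 528 nm. % inhibition of DHR oxidation. Four experiments in triplicate.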
# [8] = Superoxide radical scavenging activity at 100 uM by NBT reduction assay; summary of the method: as §1
# [9] = Hypochlorous acid scavenging activity at 25 uM assessed as inhibition of DHR oxidation; summary of the method: as §3
# [10] = Singlet oxygen scavenging activity at 40 uM assessed as inhibition of DHR oxidation; summary of the method: as §4
# [11] = Nitric oxide scavenging activity assessed as inhibition of DAF2 oxidation at 50 uM; summary of the method: as §5
# [12] = Peroxynitrite scavenging activity assessed as inhibition of DHR oxidation at 150 uM; summary of the method: as §6
# [13] = Superoxide radical scavenging activity at 125 uM by NBT reduction assay; summary of the method: as §1
# [14] = Hypochlorous acid scavenging activity at 125 uM assessed as inhibition of DHR oxidation; summary of the method: as §3
# [15] = Singlet oxygen scavenging activity at 200 uM assessed as inhibition of DHR oxidation; summary of the method: as §4
# [16] = Nitric oxide scavenging activity assessed as inhibition of DAF2 oxidation at 100 uM; summary of the method: as §5
# [17] = Peroxynitrite scavenging activity assessed as inhibition of DHR oxidation in presence of NaHCo3 at 150 uM; summary of the method: as §7
# [18] = Peroxynitrite scavenging activity assessed as inhibition of DHR oxidation at 62 uM; summary of the method: as §6
# [19] = Hypochlorous acid scavenging activity at 50 uM assessed as inhibition of DHR oxidation; summary of the method: as §3
# [20] = Singlet oxygen scavenging activity at 100 uM assessed as inhibition of DHR oxidation; summary of the method: as §4
# [21] = Peroxynitrite scavenging activity assessed as inhibition of DHR oxidation in presence of NaHCo3 at 62 uM; summary of the method: as §7
# [22] = Nitric oxide scavenging activity assessed as inhibition of DAF2 oxidation; summary of the method: as §5
# [23] = Singlet oxygen scavenging activity at 1 mM assessed inhibition of as DHR oxidation; summary of the method: as §4
# [24] = Hydrogen peroxide scavenging activity by assessed as inhibition of lucigenin oxidation; summary of the method: as §2
# [25] = Singlet oxygen scavenging activity at 500 uM assessed as inhibition of DHR oxidation; summary of the method: as §4
# [26] = Peroxynitrite scavenging activity assessed as inhibition of DHR oxidation at 500 uM; summary of the method: as §6
# [27] = Peroxynitrite scavenging activity assessed as inhibition of DHR oxidation in presence of NaHCo3 at 500 uM; summary of the method: as §7
# [28] = Hypochlorous acid scavenging activity at 100 uM assessed as inhibition of DHR oxidation; summary of the method: as §3
pIC50 [1],pIC50 [3],pIC50 [4],pIC50 [6],pIC50 [7],pIC50 [22],Compound,Activity [2],further results
,,,5.98,6.01,,O=c1cc(/C=C/c2ccc(O)cc2)oc2cccc(O)c12,,Activity [8]: inactive; inhibition [2]: 40%; inhibition [9]: 29%; inhibition [10]: 29%; Activity [11]: inactive
4.11,5.07,3.74,5.90,5.92,,O=c1cc(/C=C/c2ccc(O)cc2)oc2cc(O)cc(O)c12,,inhibition [2]: 36%; inhibition [5]: 21%
,,,,,5.44,C[C@@H]1O[C@@H](OC[C@H]2O[C@@H](Oc3c(-c4ccc(O)c(O)c4)oc4cc(O)cc(O)c4c3=O)[C@H](O)[C@@H](O)[C@@H]2O)[C@H](O)[C@H](O)[C@H]1O [RUTIN],,
,5.24,3.79,4.33,4.39,4.13,O=c1cc(/C=C/c2ccccc2)oc2cc(O)cc(O)c12,inactive,inhibition [13]: 27%
,,5.31,,,,CC(C)(S)[C@@H](N)C(=O)O [PENICILLAMINE],,
,4.14,,,,,O=c1cc(/C=C/c2ccccc2)oc2cc(O)ccc12,inactive,inhibition [13]: 40%; Activity [23]: inactive; Activity [5]: inactive; Activity [26]: inactive; Activity [27]: inactive
,,3.61,5.92,5.91,,O=c1cc(/C=C/c2ccc(O)cc2)oc2ccccc12,inactive,inhibition [13]: 32%; inhibition [28]: 34%; inhibition [5]: 46%
,3.83,,,,,O=c1cc(-c2ccccc2)oc2cc(O)ccc12 [7-HYDROXYFLAVONE],inactive,Activity [13]: inactive; Activity [23]: inactive; Activity [5]: inactive; Activity [26]: inactive; Activity [27]: inactive

# Further lines, the compound ahead of its results:
Compound,pIC50 [1],pIC50 [3],pIC50 [4],pIC50 [6],pIC50 [7],pIC50 [22],Activity [2],further results
O=c1cc(/C=C/c2ccc(O)cc2)oc2cc(O)ccc12,4.18,4.04,3.58,5.85,5.78,,inactive,inhibition [5]: 23%
O=c1cc(/C=C/c2ccccc2)oc2ccccc12,,,,,,,inactive,inhibition [12]: 27%; Activity [13]: inactive; inhibition [14]: 10%; Activity [15]: inactive; Activity [16]: inactive; inhibition [17]: 27%
"O=C(O)CCCCC1CCSS1 (stereo not drawn) [LIPOIC ACID, ALPHA]",,5.62,,,,,,
O=c1cc(-c2ccccc2)oc2cccc(O)c12,,,,,,,inactive,Activity [18]: inactive; Activity [13]: inactive; inhibition [19]: 17%; Activity [20]: inactive; Activity [16]: inactive; Activity [21]: inactive
O=c1cc(-c2ccc(O)cc2)oc2cc(O)cc(O)c12 [APIGENIN],,5.41,,4.12,4.67,,inactive,inhibition [8]: 35%; inhibition [23]: 30%; Activity [5]: inactive
O=C1O[C@H]([C@@H](O)CO)C(O)=C1O [ASCORBIC ACID],,,,,,,,pIC50 [24]: 3.20
O=c1cc(/C=C/c2ccc(O)c(O)c2)oc2cc(O)cc(O)c12,4.31,5.41,5.19,6.59,6.20,6.29,,pIC50 [24]: 4.30
O=c1cc(/C=C/c2ccccc2)oc2cccc(O)c12,,,,,,,inactive,Activity [18]: inactive; Activity [13]: inactive; inhibition [19]: 17%; Activity [20]: inactive; Activity [11]: inactive; Activity [21]: inactive
O=c1cc(-c2ccccc2)oc2cc(O)cc(O)c12 [CHRYSIN],,5.41,,3.73,3.85,,inactive,Activity [13]: inactive; Activity [25]: inactive; inhibition [5]: 20%
CCCOC(=O)c1cc(O)c(O)c(O)c1 [PROPYL GALLATE],4.61,,,,,,,
O=c1c(O)c(-c2ccc(O)c(O)c2)oc2cc(O)cc(O)c12 [QUERCETIN],4.33,5.96,5.28,6.59,6.36,5.71,,pIC50 [24]: 3.11
O=c1cc(-c2ccc(O)c(O)c2)oc2cc(O)cc(O)c12 [LUTEOLIN],4.23,5.15,4.63,6.52,6.19,5.58,,pIC50 [24]: 3.05
O=c1cc(/C=C/c2ccc(O)c(O)c2)oc2ccccc12,4.15,4.49,5.10,6.62,6.36,6.47,,pIC50 [24]: 3.74
O=c1c2ccccc2[se]n1-c1ccccc1 [EBSELEN],,,,6.04,5.33,,,
O=c1cc(/C=C/c2ccc(O)c(O)c2)oc2cc(O)ccc12,4.29,4.74,5.00,6.52,6.21,6.54,,pIC50 [24]: 3.94
O=c1cc(/C=C/c2ccc(O)c(O)c2)oc2cccc(O)c12,4.09,4.77,5.31,6.59,6.29,6.62,,pIC50 [24]: 4.31
